According to ChEMBL document CHEMBL1139980, “Identification of 1-isopropylsulfonyl-2-amine benzimidazoles as a new class of inhibitors of hepatitis B virus” (Eur J Med Chem, 2007):
Calls of active or inactive are those of the source. The calls are words filed in the database; no cut-off is given here.

What was measured:
[1] = Selectivity index, ratio of CC50 for HepG2.2.15 cells to IC50 for HBV; format: functional
How it was run: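 The index was calculated as CC50 divided by IC50. CC50 came from an 8-day MTT assay in HepG2.2.15 cells, and IC50 from fluorescent-PCR quantification of HBV DNA after treatment of confluent HepG2.2.15 cultures.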

Hepatitis B virus = test: Inhibition of cytoplasmic HBV DNA synthesis in HepG2.2.15 cells after 8 days; format: functional, organism-based; details: for IC50: HepG2.2.15, 192 h
How it was run: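 Confluent HepG2.2.15 cultures were treated with various doses. A 50 µL supernatant sample was added to extraction buffer, boiled for 10 min and centrifuged for 5 min, and aliquots were run in fluorescent PCR with HBV-specific primers and probe. IC50 was taken as the concentration giving 50% inhibition of cytoplasmic HBV DNA synthesis.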

CC(C)S(=O)(=O)n1c(N)nc2cc(NC(=O)c3ccccc3)ccc21
Ratio CC50/IC50 [1]: >250 | IC50 (Hepatitis B virus): 2000 nM

COc1cccc(CN(Cc2cccc(OC)c2)c2ccc3nc(N)n(S(=O)(=O)C(C)C)c3c2)c1
Ratio CC50/IC50 [1]: 123 | IC50 (Hepatitis B virus): 700 nM

Cc1ccc(S(=O)(=O)Nc2ccc3c(c2)nc(N)n3S(=O)(=O)C(C)C)cc1
Ratio CC50/IC50 [1]: 9 | IC50 (Hepatitis B virus): 16000 nM

CC(C)S(=O)(=O)n1c(N)nc2ccc(NC(=O)c3ccccc3Cl)cc21
Ratio CC50/IC50 [1]: 107 | IC50 (Hepatitis B virus): 820 nM

CC(C)S(=O)(=O)n1c(N)nc2ccc(NCc3ccccc3)cc21
Activity (Hepatitis B virus): inactive

CC(C)S(=O)(=O)n1c(N)nc2ccc(NS(=O)(=O)c3cccc([N+](=O)[O-])c3)cc21
Ratio CC50/IC50 [1]: 5 | IC50 (Hepatitis B virus): 10500 nM

CC(C)S(=O)(=O)n1c(N)nc2ccc(NS(=O)(=O)c3ccccc3)cc21
Ratio CC50/IC50 [1]: 41 | IC50 (Hepatitis B virus): 1500 nM

Cc1ccc(S(=O)(=O)Nc2ccc3nc(N)n(S(=O)(=O)C(C)C)c3c2)cc1
Ratio CC50/IC50 [1]: 17 | IC50 (Hepatitis B virus): 4800 nM

CC(C)S(=O)(=O)n1c(N)nc2ccc(NC(=O)c3ccccc3F)cc21
Ratio CC50/IC50 [1]: 51 | IC50 (Hepatitis B virus): 940 nM

CC(C)S(=O)(=O)n1c(N)nc2ccc(NC(=O)c3c(F)cccc3F)cc21
Ratio CC50/IC50 [1]: 274 | IC50 (Hepatitis B virus): 700 nM

Nc1ccn([C@@H]2CS[C@H](CO)O2)c(=O)n1 [LAMIVUDINE]
Ratio CC50/IC50 [1]: >2632

CC(C)S(=O)(=O)n1c(N)nc2ccc(NC(=O)c3ccccc3)cc21
Ratio CC50/IC50 [1]: >15 | IC50 (Hepatitis B virus): 33700 nM

CC(C)S(=O)(=O)n1c(N)nc2cc(NC(=O)c3ccc(F)cc3)ccc21
Ratio CC50/IC50 [1]: 9 | IC50 (Hepatitis B virus): 3700 nM

Nc1ncnc2c1ncn2CCOCP(=O)(O)O [ADEFOVIR]
Ratio CC50/IC50 [1]: 34 | IC50 (Hepatitis B virus): 1700 nM

Cc1ccc(C(=O)Nc2ccc3nc(N)n(S(=O)(=O)C(C)C)c3c2)cc1
Ratio CC50/IC50 [1]: >119 | IC50 (Hepatitis B virus): 4200 nM

CC(C)S(=O)(=O)n1c(N)nc2ccc(NC(=O)c3ccc(F)cc3)cc21
Ratio CC50/IC50 [1]: 56 | IC50 (Hepatitis B virus): 1200 nM
